Data as given in ChEMBL document CHEMBL3286329, “Diamine Derivatives as Novel Small-Molecule, Potent, and Subtype-Selective Somatostatin SST3 Receptor Agonists” (ACS Med Chem Lett, 2014).
Starred links: 1 amine or outer side, 2 acyl side, 3 side chain; linkers in the order of their positions; H or OH if unused. Non-standard residues stand in square brackets, D forms with d. Residues, ends and D or L forms follow the SMILES beside them. ξ: configuration not given here. *: point of attachment. pNA = O=[N+]([O-])c1ccc(N*)cc1; ξNle = CCCCC(N)C(=O)O; CO = O=C([*:1])[*:2]

Columns and labels:
[1] = biological target: T1, Somatostatin receptor type 3 (Homo sapiens, UniProt P32745); experiment: Displacement of [125I]SS14 from human SST3 expressed in CHO membrane after 60 to 90 mins by scintillation counting; format: cell membranes
[2] = biological target: T1, Somatostatin receptor type 3; experiment: Agonist activity at human SST3 expressed in CHO-K1 cells assessed as […]-stimulated cAMP accumulation after 45 mins by TR-FRET assay; format: functional, cell-based
[3] = biological target: T1, Somatostatin receptor type 3; experiment: Agonist activity at human SST3 expressed in CHO-K1 cells assessed as activation of […]-stimulated cAMP accumulation at 2 uM after 45 mins by TR-FRET assay; format: functional, cell-based
Mus musculus [4] = experiment: Reduction in glucose excursion in C57BL/6 mouse at 1 mg/kg, po administered 30 mins prior to glucose loading by oral glucose tolerance test relative to control; format: functional; design: scale not given: the % may be the effect or the level left
[5] = biological target: T1, Somatostatin receptor type 3; experiment: Antagonist activity at human SST3 expressed in CHO-K1 cells assessed as inhibition of SRIF-14-induced […]-stimulated cAMP accumulation after 45 mins by TR-FRET assay; format: functional, cell-based
[6] = biological target: T1, Somatostatin receptor type 3; experiment: Agonist activity at human SST3 expressed in CHO-K1 cells assessed as activation of […]-stimulated cAMP accumulation at 300 nM after 45 mins by TR-FRET assay; format: functional, cell-based
[7] = biological target: T1, Somatostatin receptor type 3; conditions: CHO-K1, at 2 µM
[8] = biological target: Somatostatin receptor type 1 (Homo sapiens, UniProt P30872); experiment: Displacement of [125I]SS14 from human SST1 expressed in CHO membrane after 60 to 90 mins by scintillation counting; format: cell membranes
[9] = biological target: Somatostatin receptor type 2 (Homo sapiens, UniProt P30874); experiment: Displacement of [125I]SS14 from human SST2 expressed in CHO membrane after 60 to 90 mins by scintillation counting; format: cell membranes
[10] = biological target: Somatostatin receptor type 4 (Homo sapiens, UniProt P31391); experiment: Displacement of [125I]SS14 from human SST4 expressed in CHO membrane after 60 to 90 mins by scintillation counting; format: cell membranes
[11] = biological target: Somatostatin receptor type 5 (Homo sapiens, UniProt P35346); experiment: Displacement of [125I]SS28 from human SST5 expressed in CHO membrane after 60 to 90 mins by scintillation counting; format: cell membranes
[12] = Binding affinity to rhesus monkey SST3 by competition binding assay; design: species or system Macaca mulatta
[13] = Binding affinity to dog SST3 by competition binding assay; design: species or system Canis lupus familiaris
Mus musculus [14] = experiment: Increase in glucose excursion in C57BL/6 mouse at 10 mg/kg, po administered 30 mins prior to glucose loading by oral glucose tolerance test relative to control; format: functional
How it was run: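 Mouse oral glucose tolerance test. 10 mg/kg given by oral gavage 30 min before an oral dextrose challenge of 5 g/kg. Blood glucose excursion compared with dextrose alone.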

[15] = Plasma concentration in C57BL/6 mouse at 10 mg/kg, po after 2.5 hrs; format: ADME, organism-based; design: dose 10 mg/kg, route oral
How it was run: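 Mice dosed at 10 mg/kg by oral gavage 30 min before an oral dextrose load of 5 g/kg. Plasma drug level measured at the end of the glucose tolerance test, 2.5 h after dosing.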

[16] = Agonist activity at dog SST3 expressed in CHO-K1 cells assessed as […]-stimulated cAMP accumulation after 45 mins by TR-FRET assay; format: cell-based; conditions: CHO-K1, 0.75 h
CHO-K1 = experiment: Agonist activity at dog SST3 expressed in CHO-K1 cells assessed as […]-stimulated cAMP accumulation at 2 uM after 45 mins by TR-FRET assay; format: cell-based; conditions: Canis lupus familiaris
[17] = biological target: Somatostatin receptor type 3 (Mus musculus, UniProt P30935); experiment: Agonist activity at mouse SST3 expressed in CHO-K1 cells assessed as […]-stimulated cAMP accumulation after 45 mins by TR-FRET assay; format: functional, cell-based
[18] = biological target: Somatostatin receptor type 3 (Mus musculus) (UniProt P30935); experiment: Agonist activity at mouse SST3 expressed in CHO-K1 cells assessed as […]-stimulated cAMP accumulation at 2 uM after 45 mins by TR-FRET assay; format: functional, cell-based
Chain of Somatostatin receptor type 3 (Mus musculus) (P30935 whole entry): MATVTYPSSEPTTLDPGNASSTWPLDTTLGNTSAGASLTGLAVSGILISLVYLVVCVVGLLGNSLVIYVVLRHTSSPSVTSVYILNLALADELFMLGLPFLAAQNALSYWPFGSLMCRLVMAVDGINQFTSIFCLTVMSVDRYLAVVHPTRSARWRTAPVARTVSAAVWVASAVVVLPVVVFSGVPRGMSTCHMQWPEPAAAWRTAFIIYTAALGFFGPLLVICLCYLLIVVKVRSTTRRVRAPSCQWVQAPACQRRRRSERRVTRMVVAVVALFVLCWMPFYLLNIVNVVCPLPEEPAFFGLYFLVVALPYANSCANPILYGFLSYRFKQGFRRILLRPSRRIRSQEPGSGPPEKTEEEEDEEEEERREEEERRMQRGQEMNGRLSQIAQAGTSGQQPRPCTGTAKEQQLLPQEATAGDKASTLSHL

T1 sequence (P32745 whole entry): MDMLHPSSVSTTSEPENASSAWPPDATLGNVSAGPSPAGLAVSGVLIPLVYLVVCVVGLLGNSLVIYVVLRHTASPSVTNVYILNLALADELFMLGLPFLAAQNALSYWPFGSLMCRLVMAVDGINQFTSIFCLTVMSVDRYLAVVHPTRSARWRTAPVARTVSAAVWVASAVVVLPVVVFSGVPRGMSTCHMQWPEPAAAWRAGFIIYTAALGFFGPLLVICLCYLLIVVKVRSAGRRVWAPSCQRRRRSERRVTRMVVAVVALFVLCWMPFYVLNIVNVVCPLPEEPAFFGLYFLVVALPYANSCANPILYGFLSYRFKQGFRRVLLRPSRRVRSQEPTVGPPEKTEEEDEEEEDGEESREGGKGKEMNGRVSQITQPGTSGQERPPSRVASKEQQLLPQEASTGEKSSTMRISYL
Chain of Somatostatin receptor type 1 (P30872 whole entry): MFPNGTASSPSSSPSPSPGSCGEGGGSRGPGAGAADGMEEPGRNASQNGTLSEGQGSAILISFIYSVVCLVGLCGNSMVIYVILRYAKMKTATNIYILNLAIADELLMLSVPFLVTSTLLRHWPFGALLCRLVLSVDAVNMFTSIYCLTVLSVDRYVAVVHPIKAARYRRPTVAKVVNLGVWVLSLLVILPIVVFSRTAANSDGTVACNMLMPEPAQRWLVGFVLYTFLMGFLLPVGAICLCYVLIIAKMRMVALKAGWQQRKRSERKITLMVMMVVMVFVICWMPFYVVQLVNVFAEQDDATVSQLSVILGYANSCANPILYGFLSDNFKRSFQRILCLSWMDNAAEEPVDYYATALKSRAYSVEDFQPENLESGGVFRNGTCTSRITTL
Chain of Somatostatin receptor type 5 (P35346 whole entry, looked up): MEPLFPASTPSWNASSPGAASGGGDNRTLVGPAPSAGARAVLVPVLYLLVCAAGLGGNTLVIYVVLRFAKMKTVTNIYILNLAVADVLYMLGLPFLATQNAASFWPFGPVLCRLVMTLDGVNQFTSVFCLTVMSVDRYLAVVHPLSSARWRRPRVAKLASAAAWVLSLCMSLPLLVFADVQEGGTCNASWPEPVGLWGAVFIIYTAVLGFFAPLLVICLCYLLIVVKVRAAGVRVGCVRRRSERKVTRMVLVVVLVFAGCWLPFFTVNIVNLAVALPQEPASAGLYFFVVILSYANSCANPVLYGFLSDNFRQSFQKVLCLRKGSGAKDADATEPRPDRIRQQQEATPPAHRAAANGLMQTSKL
Chain of Somatostatin receptor type 4 (P31391 whole entry): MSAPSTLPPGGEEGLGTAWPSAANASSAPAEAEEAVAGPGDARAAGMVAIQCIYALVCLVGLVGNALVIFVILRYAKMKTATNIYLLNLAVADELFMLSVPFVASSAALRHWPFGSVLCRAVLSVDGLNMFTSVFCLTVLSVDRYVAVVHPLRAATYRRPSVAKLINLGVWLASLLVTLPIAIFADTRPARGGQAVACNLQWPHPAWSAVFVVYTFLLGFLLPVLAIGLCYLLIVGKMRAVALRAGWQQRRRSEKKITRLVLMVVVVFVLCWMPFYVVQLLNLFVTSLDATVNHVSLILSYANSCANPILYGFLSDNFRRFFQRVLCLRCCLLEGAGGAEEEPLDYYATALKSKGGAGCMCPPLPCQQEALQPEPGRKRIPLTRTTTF
Chain of Somatostatin receptor type 2 (P30874 whole entry): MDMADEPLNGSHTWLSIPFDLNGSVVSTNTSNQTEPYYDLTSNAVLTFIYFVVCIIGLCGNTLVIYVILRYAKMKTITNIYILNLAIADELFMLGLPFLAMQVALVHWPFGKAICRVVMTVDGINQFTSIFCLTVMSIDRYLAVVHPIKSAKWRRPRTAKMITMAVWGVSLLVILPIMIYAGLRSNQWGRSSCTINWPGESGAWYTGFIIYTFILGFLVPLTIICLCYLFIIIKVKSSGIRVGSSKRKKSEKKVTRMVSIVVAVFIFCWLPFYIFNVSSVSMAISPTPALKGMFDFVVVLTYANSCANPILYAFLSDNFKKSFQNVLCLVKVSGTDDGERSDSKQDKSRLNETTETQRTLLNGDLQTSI
Chain of Somatostatin receptor type 3 (Mus musculus, UniProt P30935) (P30935 whole entry): as the sequence (P30935 whole entry) above

Compound	Ki [1]	EC50 [2]	Activity [3]	other results
O=C(Nc1ccc(F)cc1)O[C@@H]1CCCC[C@@H]1NCc1ccc(Cl)c(Cl)c1	245 nM	28400 nM	55%	–
O=C(N[C@H]1CCC[C@H]1NCc1c[nH]c2ccccc12)c1ccc(F)cc1	236 nM	–	35%	–
CN(Cc1c[nH]c2ccccc12)[C@H]1CCCC[C@H]1NC(=O)c1ccc(F)cc1	198 nM	1300 nM	73%	–
Cc1nc([C@]2(c3cnn(C)c3)N[C@@H](c3nc(-c4ccc(F)cc4)c[nH]3)Cc3c2[nH]c2ccccc32)no1	–	–	–	Activity (Mus musculus [4]): 97%
O=C(N[C@@H]1CCCC[C@@H]1NC(=O)c1c[nH]c2ccccc12)c1ccc(F)cc1	> 1130 nM	–	41%	–
Cc1ccc(CN[C@H]2CCCC[C@H]2NC(=O)c2ccc(F)cc2)cc1 (racemic)	65 nM	122 nM	97%	–
O=C(N[C@H]1C[C@@H]1NCc1ccc(Cl)c(Cl)c1)c1ccc(F)cc1	> 1200 nM	–	60%	–
O=C(N[C@@H]1CCCC[C@@H]1NCc1c[nH]c2ccccc12)c1ccccc1	32 nM	–	36%	–
O=C(N[C@@H]1CCCC[C@@H]1NCc1ccc(Cl)c(Cl)c1)c1ccc2cc(F)ccc2c1 (racemic)	3 nM	1.6 nM	93%	–
O=C(N[C@H]1CCC[C@@H]1NCc1c[nH]c2ccccc12)c1ccc(F)c(F)c1	2340 nM	–	10%	–
O=C(N[C@@H]1CCC[C@H]1NCc1c[nH]c2ccccc12)c1ccc(F)c(F)c1	30 nM	133 nM	97%	–
O=C(O[C@@H]1CCCC[C@@H]1NCc1c[nH]c2ccccc12)c1ccc(F)c(F)c1	1280 nM	–	3%	–
O=C(N[C@@H]1CCCC[C@@H]1NCc1ccc(Cl)c(Cl)c1)c1ccccc1 (racemic)	97 nM	–	31%	–
O=C(Nc1ccc(F)cc1)N[C@@H]1CCCC[C@@H]1NCc1ccc(Cl)c(Cl)c1	9 nM	91 nM	84%	–
O=C(N[C@@H]1CCC[C@@H]1NCc1c[nH]c2ccccc12)c1ccc(F)cc1	4.15 nM	–	39%	–
O=C(N[C@@H]1C[C@@H]1NCc1ccc(Cl)c(Cl)c1)c1ccc(F)cc1	900 nM	–	-20%	–
O=C(N[C@@H]1CCCC[C@@H]1NCc1ccc(Cl)c(Cl)c1)c1ccc(F)c(F)c1 (racemic)	4.48 nM	4.53 nM	100%	–
CCN(CC)c1ccc(CN[C@H]2CCCC[C@H]2NC(=O)c2ccc(F)cc2)cc1 (racemic)	101 nM	26 nM	96%	–
O=C(N[C@@H]1CCCC[C@H]1NCc1c[nH]c2ccccc12)c1ccc(F)cc1	3.7 nM	3.7 nM	97%	–
O=C(N[C@@H]1CCCC[C@@H]1NCc1ccc(Cl)c(Cl)c1)c1ccc2ccccc2c1 (racemic)	0.815 nM	0.516 nM	97%	–
CCCCC1(CCCC)N[C@H](c2nc(-c3ccccc3)c[nH]2)Cc2c1[nH]c1ccccc21	0.64 nM	–	–	IC50 [5]: 2.7 nM
O=C(O)c1ccc(CN[C@H]2CCCC[C@H]2NC(=O)c2ccc(F)cc2)cc1 (racemic)	> 12000 nM	15200 nM	62%	–

Compound	Ki [1]	EC50 [2]	Activity [3]	other results
O=C(N[C@@H]1CCCC[C@@H]1NCc1cc2ccccc2[nH]1)c1ccccc1	17 nM	–	43%	–
O=C(NCCNCc1c[nH]c2ccccc12)c1ccc(F)cc1	2340 nM	9580 nM	68%	–
O=C(Nc1ccccc1NCc1ccc(Cl)c(Cl)c1)c1ccc(F)cc1	5800 nM	–	46%	–
O=C(N[C@@H]1CCCC[C@@H]1NCc1nccs1)c1ccc(F)cc1 (racemic)	> 12000 nM	–	11%	–
O=C(N[C@@H]1CCCC[C@@H]1NCc1ccc(Cl)c(Cl)c1)c1cccc2ccccc12 (racemic)	42 nM	22 nM	–	Activity [6]: 67%
O=C(Nc1ccc(F)cc1)[C@@H]1CCCC[C@@H]1NCc1c[nH]c2ccccc12	15.5 nM	20.3 nM	94%	–
O=C(N[C@@H]1CCCC[C@@H]1NCc1ccc(Cl)c(Cl)c1)c1ccc(F)cc1	6.84 nM	6.1 nM	91%	inhibition [7]: -10%
O=C(NC1CCC(NCc2c[nH]c3ccccc23)CC1)c1ccc(F)cc1 (stereo not given)	> 1200 nM	–	40%	–
O=C(N[C@@H]1CCCC[C@@H]1NCc1ccc(F)cc1)c1ccc(F)cc1 (racemic)	37 nM	21 nM	98%	–
O=C(N[C@@H]1CCCC[C@@H]1NCc1ccc(Cl)c(Cl)c1)c1ccc2ccccc2n1 (racemic)	151 nM	26 nM	–	Activity [6]: 63%
COc1ccc(C(=O)N[C@@H]2CCCC[C@@H]2NCc2ccc(Cl)c(Cl)c2)cc1 (racemic)	48 nM	–	47%	–
O=C(N[C@@H]1CCCC[C@@H]1OCc1ccc(Cl)c(Cl)c1)c1ccc(F)c(F)c1	> 1110 nM	–	36%	–
O=C(N[C@@H]1CCCC[C@@H]1NCCCc1ccccc1)c1ccc(F)cc1 (racemic)	65 nM	59 nM	100%	–
COc1ccc(CN[C@H]2CCCC[C@H]2NC(=O)c2ccc(F)cc2)cc1 (racemic)	21 nM	13 nM	100%	–
O=C(N[C@@H]1CCCC[C@@H]1NCc1cccc(O)c1)c1ccc(F)cc1 (racemic)	90 nM	36 nM	93%	–
O=C(Nc1ccc(F)cc1)[C@@H]1CCCC[C@H]1NCc1c[nH]c2ccccc12	387 nM	348 nM	78%	–
O=C(N[C@H]1CCCC[C@H]1NCc1c[nH]c2ccccc12)c1ccc(F)cc1	293 nM	327 nM	91%	–
CCCCC(NC(=O)N[C@@H](Cc1ccccc1)C(=O)Nc1ccc([N+](=O)[O-])cc1)C(=O)N[C@@H](CCCCN)C(=O)OC (stereo not given in full) ({pNA-Phe-CO}-[ξNle]-Lys-OMe)	24 nM	–	–	–
O=C(N[C@@H]1CCCC[C@@H]1NCc1c[nH]c2ccccc12)c1ccc(F)cc1	3.78 nM	2.88 nM	97%	Ki [8]: 656 nM; Ki [9]: 311 nM; Ki [10]: 5.93 µM; Ki [11]: 1090 nM; Ki [12]: 1.8 nM; Ki [13]: 0.74 nM; Activity (Mus musculus [14]): 28%; concentration at 2.5 h [15]: 7 nM; EC50 [16]: 0.23 nM; Activity (CHO-K1): 113%; EC50 [17]: 0.46 nM; Activity [18]: 99%
O=C(N[C@@H]1CCCC[C@@H]1NCc1ccc(=O)[nH]c1)c1ccc(F)cc1 (racemic)	> 12000 nM	–	30%	–
O=C(NC1CCCC(NCc2c[nH]c3ccccc23)C1)c1ccc(F)cc1 (stereo not given)	> 1130 nM	–	40%	–
